Assay results from ChEMBL document CHEMBL1143237, “Sulfonamide-1,2,4-triazole derivatives as antifungal and antibacterial agents: synthesis, biological evaluation, lipophilicity, and conformational studies” (Bioorg Med Chem, 2008).
Converted amounts (≈) assume the structure as drawn.

What was measured:
[1] = Partition coefficient, log P of the compound; assay type: physicochemical; conditions: octanol/water
Outline: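 Calculated, not measured: AlogP, IAlogP, ClogP, Cosmo logP, mlogP, Kowwin and XlogP were computed and averaged.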

[2] = system: Enterobacter cloacae; assay: Antibacterial activity against Enterobacter cloacae after 24 hrs by microdilution test; assay type: functional
Outline: (§1)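 Broth microdilution in LB medium in 96-well plates. Inoculum 1.0 × 10⁴ CFU per well, from a suspension set to 1.0 × 10⁵ CFU/ml in sterile saline. Compounds at […] µg/ml. Incubation 24 h at 28 °C. MIC is the lowest concentration with no visible growth under a binocular microscope. MBC by subculturing 2 µl into fresh broth for a further 72 h. OD540 read against blank. DMSO negative control.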

[3] = system: Aspergillus flavus; assay: Antifungal activity against Aspergillus flavus ATCC 9643 after 72 hrs by microdilution test; assay type: functional; conditions: ATCC 9643, 72 h
Outline: (§2)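 Modified microdilution in malt broth. Spores were washed from malt agar with sterile 0.85% saline containing 0.1% Tween 80 and adjusted to about 1.0 × 10⁵ per well. Compounds were dissolved in DMSO and tested at […] µg/ml. Incubation 72 h at 28 °C. MIC is the lowest concentration with no visible growth under a binocular microscope. MFC by 2 µl subculture and a further 72 h at 28 °C.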

[4] = system: Escherichia coli; assay: Antibacterial activity against Escherichia coli ATCC 35210 after 24 hrs by microdilution test; assay type: functional; conditions: ATCC 35210, 24 h; outline: as §1
[5] = system: Micrococcus luteus; assay: Antibacterial activity against Micrococcus flavus ATCC 10240 after 24 hrs by microdilution test; assay type: functional; conditions: ATCC 10240, 24 h; outline: as §1
[6] = system: Salmonella typhimurium; assay: Antibacterial activity against Salmonella Typhimurium ATCC 13311 after 24 hrs by microdilution test; assay type: functional, Salmonella enterica subsp. enterica serovar Typhimurium; conditions: Salmonella enterica, ATCC 13311, 24 h; outline: as §1
[7] = system: Aspergillus niger; assay: Antifungal activity against Aspergillus niger ATCC 6275 after 72 hrs by microdilution test; assay type: functional; conditions: ATCC 6275, 72 h; outline: as §2
[8] = system: Trichoderma viride; assay: Antifungal activity against Trichoderma viride IAM 5061 after 72 hrs by microdilution test; assay type: functional; outline: as §2
[9] = system: Bacillus cereus; assay: Antibacterial activity against Bacillus cereus ATCC 10907 after 24 hrs by microdilution test; conditions: ATCC 10907, 24 h
[10] = system: Salmonella enteritidis; assay: Antibacterial activity against Salmonella enteritidis ATCC 13076 after 24 hrs by microdilution test; assay type: functional, Salmonella enterica subsp. enterica serovar Enteritidis; conditions: Salmonella enterica, ATCC 13076, 24 h; outline: as §1
[11] = system: Aspergillus ochraceus; assay: Antifungal activity against Aspergillus ochraceus ATCC 12066 after 72 hrs by microdilution test; assay type: functional; conditions: ATCC 12066, 72 h; outline: as §2
[12] = system: Staphylococcus epidermidis; assay: Antibacterial activity against Staphylococcus epidermidis ATCC 12228 after 24 hrs by microdilution test; assay type: functional; conditions: ATCC 12228, 24 h; outline: as §1
[13] = system: Aspergillus versicolor; assay: Antifungal activity against Aspergillus versicolor ATCC 11730 after 72 hrs by microdilution test; assay type: functional; conditions: ATCC 11730, 72 h; outline: as §2
[14] = system: Talaromyces funiculosus; assay: Antifungal activity against Penicillium funiculosum ATCC 36839 after 72 hrs by microdilution test; assay type: functional; conditions: ATCC 36839, 72 h; outline: as §2

Compound | logP [1] | MBC [2] [µg/mL] | MIC [2] [µg/mL] | MFC [3] [µg/mL] | MIC [3] [µg/mL] | MBC [4] [µg/mL] | MIC [4] [µg/mL] | MBC [5] [µg/mL] | MIC [5] [µg/mL] | MBC [6] [µg/mL] | MIC [6] [µg/mL] | MFC [7] [µg/mL] | MIC [7] [µg/mL] | MFC [8] [µg/mL] | MIC [8] [µg/mL] | MBC [9] [µg/mL] | MIC [9] [µg/mL] | MBC [10] [µg/mL] | MIC [10] [µg/mL] | MFC [11] [µg/mL] | also measured
COc1cc(Cc2n[nH]c(=S)n2-c2ccc(Cl)cc2)c(S(=O)(=O)N(C)C)cc1OC | 2.4 | 100 (≈ 213 µM) | 100 (≈ 213 µM) | 100 (≈ 213 µM) | 50 (≈ 107 µM) | 150 (≈ 320 µM) | 100 (≈ 213 µM) | 150 (≈ 320 µM) | 150 (≈ 320 µM) | 150 (≈ 320 µM) | 150 (≈ 320 µM) | 150 (≈ 320 µM) | 100 (≈ 213 µM) | 100 (≈ 213 µM) | 50 (≈ 107 µM) | 150 (≈ 320 µM) | 150 (≈ 320 µM) | 150 (≈ 320 µM) | 150 (≈ 320 µM) | 150 (≈ 320 µM) | MIC [11]: 100 µg/mL (≈ 213 µM); MBC [12]: 150 µg/mL (≈ 320 µM); MIC [12]: 150 µg/mL (≈ 320 µM); MFC [13]: 150 µg/mL (≈ 320 µM); MIC [13]: 100 µg/mL (≈ 213 µM); MFC [14]: 100 µg/mL (≈ 213 µM); MIC [14]: 100 µg/mL (≈ 213 µM)
CCN(CC)S(=O)(=O)c1cc(OC)c(OC)cc1Cc1n[nH]c(=S)n1-c1ccccc1 | 2.48 | 100 (≈ 216 µM) | 100 (≈ 216 µM) | 150 (≈ 324 µM) | 100 (≈ 216 µM) | 150 (≈ 324 µM) | 100 (≈ 216 µM) | 150 (≈ 324 µM) | 150 (≈ 324 µM) | 150 (≈ 324 µM) | 150 (≈ 324 µM) | 150 (≈ 324 µM) | 100 (≈ 216 µM) | 100 (≈ 216 µM) | 50 (≈ 108 µM) | 150 (≈ 324 µM) | 150 (≈ 324 µM) | 150 (≈ 324 µM) | 150 (≈ 324 µM) | 150 (≈ 324 µM) | MIC [11]: 100 µg/mL (≈ 216 µM); MBC [12]: 150 µg/mL (≈ 324 µM); MIC [12]: 150 µg/mL (≈ 324 µM); MFC [13]: 150 µg/mL (≈ 324 µM); MIC [13]: 100 µg/mL (≈ 216 µM); MFC [14]: 150 µg/mL (≈ 324 µM); MIC [14]: 100 µg/mL (≈ 216 µM)
COc1cc(Cc2n[nH]c(=S)n2-c2ccccc2)c(S(=O)(=O)N2CCCCC2)cc1OC | 2.63 | 100 (≈ 211 µM) | 100 (≈ 211 µM) | 150 (≈ 316 µM) | 100 (≈ 211 µM) | 150 (≈ 316 µM) | 100 (≈ 211 µM) | 150 (≈ 316 µM) | 150 (≈ 316 µM) | 150 (≈ 316 µM) | 100 (≈ 211 µM) | 150 (≈ 316 µM) | 100 (≈ 211 µM) | 150 (≈ 316 µM) | 100 (≈ 211 µM) | 150 (≈ 316 µM) | 150 (≈ 316 µM) | 150 (≈ 316 µM) | 150 (≈ 316 µM) | 150 (≈ 316 µM) | MIC [11]: 100 µg/mL (≈ 211 µM); MBC [12]: 150 µg/mL (≈ 316 µM); MIC [12]: 150 µg/mL (≈ 316 µM); MFC [13]: 150 µg/mL (≈ 316 µM); MIC [13]: 100 µg/mL (≈ 211 µM); MFC [14]: 150 µg/mL (≈ 316 µM); MIC [14]: 100 µg/mL (≈ 211 µM)
CCN(CC)S(=O)(=O)c1cc(OC)c(OC)cc1Cc1n[nH]c(=S)n1-c1ccc(Cl)cc1 | 3.15 | 100 (≈ 201 µM) | 100 (≈ 201 µM) | 150 (≈ 302 µM) | 100 (≈ 201 µM) | 150 (≈ 302 µM) | 100 (≈ 201 µM) | 150 (≈ 302 µM) | 150 (≈ 302 µM) | 150 (≈ 302 µM) | 150 (≈ 302 µM) | 150 (≈ 302 µM) | 100 (≈ 201 µM) | 100 (≈ 201 µM) | 50 (≈ 101 µM) | 150 (≈ 302 µM) | 150 (≈ 302 µM) | 150 (≈ 302 µM) | 150 (≈ 302 µM) | 150 (≈ 302 µM) | MIC [11]: 100 µg/mL (≈ 201 µM); MBC [12]: 150 µg/mL (≈ 302 µM); MIC [12]: 150 µg/mL (≈ 302 µM); MFC [13]: 150 µg/mL (≈ 302 µM); MIC [13]: 100 µg/mL (≈ 201 µM); MFC [14]: 150 µg/mL (≈ 302 µM); MIC [14]: 100 µg/mL (≈ 201 µM)
